Source: ChEMBL document CHEMBL3351523 (Bioorg Med Chem, 2014)

Legend:
[1] = Cytotoxicity against mock-infected human MT4 cells after 96 hrs by MTT assay; format: cell-based
Summary of the method: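 Exponentially growing MT-4 cells were seeded at 1 × 10^5 cells/mL in RPMI-1640 with 10% FBS and held at 37 °C, 5% CO2 with serial compound dilutions. Viability was read by MTT after 96 h. CC50 from linear regression against untreated controls.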

[2] = tested on: Human immunodeficiency virus 1; test: Antiviral activity against HIV1 infected in human MT4 cells assessed as inhibition of virus-induced cytopathogenicity after 4 days by MTT assay; format: functional, organism-based; conditions: Human immunodeficiency virus 1, MT4, 96 h
Summary of the method: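 MT-4 cells (1 × 10^4/well in RPMI) were infected acutely with HIV-1 IIIB, 100 CCID50 (m.o.i. 0.01), with serial dilutions from 100 µM, 1:5. After 4 days at 37 °C, protection from virus-induced cytopathogenicity was read by MTT. EC50 came from linear regression against untreated controls.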

[3] = Cytotoxicity against mock-infected MDBK cells after 48 to 96 hrs by MTT assay; format: cell-based, Bos taurus; conditions: cattle
Summary of the method: (§1)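 Mock-infected MDBK (6 × 10^5 cells/mL; MEM-E, 10% horse serum, 1 mM pyruvate) or BHK (1 × 10^6 cells/mL; MEM-E, 10% FBS) cells were incubated at 37 °C, 5% CO2 with serial dilutions from 100 µM, 1:5. Viability by MTT after 48–96 h. CC50 from linear regression against untreated controls.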

[4] = tested on: Bovine viral diarrhea virus 1; test: Antiviral activity against Bovine viral diarrhea virus infected in MDBK cells assessed as inhibition of virus-induced cytopathogenicity after 3 to 4 days by MTT assay; format: functional, organism-based; conditions: Bovine viral diarrhea virus isolates and strains
[5] = Cytotoxicity against mock-infected BHK21 cells after 48 to 96 hrs by MTT assay; format: functional; conditions: Mesocricetus auratus, BHK-21; summary of the method: as §1
Yellow fever virus = test: Antiviral activity against Yellow fever virus infected in BHK21 cells assessed as inhibition of virus-induced cytopathogenicity after 3 to 4 days by MTT assay; format: functional, organism-based; conditions: BHK-21
Reovirus sp. = test: Antiviral activity against Reovirus type-1 infected in BHK21 cells assessed as inhibition of virus-induced cytopathogenicity after 3 to 4 days by MTT assay; format: functional, organism-based; conditions: BHK-21
[6] = Cytotoxicity against mock-infected african green monkey Vero 76 cells after 48 to 96 hrs by MTT assay; format: cell-based; conditions: chlorocebus sabaeus, mock-infected Vero 76 cells
Coxsackievirus B5 = test: Antiviral activity against Coxsackievirus B5 infected in african green monkey Vero 76 cells assessed as reduction in plaque number after 3 days by plaque reduction assay; format: functional, organism-based; conditions: Enterovirus B, 72 h
Poliovirus 1 = test: Antiviral activity against Poliovirus type 1 Sabin strain infected in african green monkey Vero 76 cells assessed as reduction in plaque number after 2 days by plaque reduction assay; format: functional, organism-based; conditions: Enterovirus C, 48 h
[7] = tested on: Respiratory syncytial virus; test: Antiviral activity against Respiratory syncytial virus infected in african green monkey Vero 76 cells assessed as reduction in plaque number after 5 days by plaque reduction assay; format: functional, organism-based; conditions: human respiratory syncytial virus, 120 h
[8] = tested on: Vesicular stomatitis virus; test: Antiviral activity against Vesicular stomatitis virus infected in african green monkey Vero 76 cells assessed as reduction in plaque number after 2 days by plaque reduction assay; format: functional, organism-based; conditions: 48 h
Vaccinia virus = test: Antiviral activity against Vaccinia Virus infected in african green monkey Vero 76 cells assessed as reduction in plaque number after 3 days by plaque reduction assay; format: functional, organism-based; conditions: Orthopoxvirus vaccinia, 72 h
Human alphaherpesvirus 1 = test: Antiviral activity against HSV1 infected in african green monkey Vero 76 cells assessed as reduction in plaque number after 3 days by plaque reduction assay; format: functional, organism-based; conditions: Human alphaherpesvirus 1, Vero, 72 h

SMILES	CC50 at 96 h [1]	EC50 [2]	CC50 [3]	EC50 [4]	CC50 [5]	EC50 (Yellow fever virus)	EC50 (Reovirus sp.)	CC50 [6]	EC50 (Coxsackievirus B5)	EC50 (Poliovirus 1)	EC50 [7]	EC50 [8]	EC50 (Vaccinia virus)	EC50 (Human alphaherpesvirus 1)
CC(=O)Nc1ccc(Cc2nc3ccccc3[nH]2)cc1	> 100 µM	> 100 µM	> 100 µM	> 100 µM	> 100 µM	> 100 µM	> 100 µM	> 100 µM	> 100 µM	> 100 µM	> 100 µM	> 100 µM	> 100 µM	> 100 µM
COc1ccc2c(c1)nnn1c3cc(Cl)c(Cl)cc3nc21	> 100 µM	> 100 µM	> 100 µM	> 100 µM	> 100 µM	> 100 µM	> 100 µM	> 100 µM	> 100 µM	> 100 µM	> 100 µM	> 100 µM	> 100 µM	> 100 µM
FC(F)(F)c1ccc2c(c1)nc(Cc1ccc(Cl)c(Cl)c1)n2C[C@@H]1CCCN2CCCC[C@H]12	> 100 µM	> 100 µM	37 µM	> 100 µM	> 100 µM	> 100 µM	> 100 µM	> 100 µM	> 100 µM	> 100 µM	> 100 µM	> 100 µM	> 100 µM	> 100 µM
COc1ccc(Cc2nc3cc(C(F)(F)F)ccc3n2C[C@@H]2CCCN3CCCC[C@H]23)cc1	77 µM	> 100 µM	> 100 µM	> 100 µM	> 100 µM	> 100 µM	> 100 µM	89 µM	> 100 µM	> 100 µM	> 100 µM	> 100 µM	> 100 µM	> 100 µM
FC(F)(F)c1ccc2c(c1)nc(Cc1ccc(Cl)c(Cl)c1)n2C[C@H]1CCCN2CCCC[C@H]12	4 µM	> 100 µM	> 100 µM	> 100 µM	34 µM	> 100 µM	> 100 µM	> 100 µM	> 100 µM	> 100 µM	> 100 µM	> 100 µM	> 100 µM	> 100 µM
COc1ccc(Cc2nc3cc(C(F)(F)F)ccc3n2C[C@H]2CCCN3CCCC[C@H]23)cc1	≥ 100 µM	> 100 µM	> 100 µM	> 100 µM	> 100 µM	> 100 µM	> 100 µM	> 100 µM	> 100 µM	> 100 µM	> 100 µM	> 100 µM	> 100 µM	> 100 µM
CC(=O)Nc1ccc(Cc2nc3cc(C(F)(F)F)ccc3[nH]2)cc1	> 100 µM	> 100 µM	> 100 µM	> 100 µM	> 100 µM	> 100 µM	> 100 µM	> 100 µM	> 100 µM	> 100 µM	> 100 µM	> 100 µM	> 100 µM	> 100 µM
Clc1ccc(Cc2nc3cc(Cl)c(Cl)cc3[nH]2)cc1	37 µM	> 100 µM	9 µM	> 100 µM	> 100 µM	> 100 µM	> 100 µM	71 µM	> 100 µM	> 100 µM	> 100 µM	> 100 µM	> 100 µM	> 100 µM
Clc1ccc(Cc2nc3cc(Cl)c(Cl)cc3[nH]2)cc1Cl	> 100 µM	> 100 µM	> 100 µM	> 100 µM	> 100 µM	> 100 µM	> 100 µM	70 µM	> 100 µM	> 100 µM	> 100 µM	> 100 µM	> 100 µM	> 100 µM
Clc1cc2nc(Cc3ccc(Br)cc3)[nH]c2cc1Cl	68 µM	> 100 µM	10 µM	> 100 µM	10 µM	> 100 µM	> 100 µM	73 µM	> 100 µM	> 100 µM	> 100 µM	> 100 µM	> 100 µM	> 100 µM
CC(=O)Nc1ccc(Cc2nc3cc(Cl)c(Cl)cc3[nH]2)cc1	> 100 µM	> 100 µM	> 100 µM	> 100 µM	> 100 µM	> 100 µM	> 100 µM	> 100 µM	> 100 µM	> 100 µM	> 100 µM	> 100 µM	> 100 µM	> 100 µM
CC(CC(=O)O)n1c(Cc2ccc(Cl)cc2)nc2ccccc21 (stereo unspecified)	> 100 µM	> 100 µM	> 100 µM	> 100 µM	> 100 µM	> 100 µM	> 100 µM	> 100 µM	> 100 µM	> 100 µM	> 100 µM	> 100 µM	> 100 µM	> 100 µM
c1ccc2[nH]c(C[C@@H]3CCCN4CCCC[C@H]34)nc2c1	17 µM	> 100 µM	> 100 µM	34 µM	78 µM	> 100 µM	> 100 µM	> 100 µM	> 100 µM	> 100 µM	> 100 µM	> 100 µM	> 100 µM	> 100 µM
Clc1ccc2[nH]c(C[C@@H]3CCCN4CCCC[C@H]34)nc2c1	53 µM	> 100 µM	77 µM	17 µM	52 µM	> 100 µM	> 100 µM	> 100 µM	> 100 µM	> 100 µM	> 100 µM	> 100 µM	> 100 µM	> 100 µM
c1ccc2[nH]c(C[C@H]3CCCN4CCCC[C@H]34)nc2c1	> 100 µM	> 100 µM	> 100 µM	> 100 µM	> 100 µM	> 100 µM	> 100 µM	> 100 µM	> 100 µM	> 100 µM	> 100 µM	> 100 µM	> 100 µM	> 100 µM
c1ccc2[nH]c(CCCC3NCC4CNCC3C4)nc2c1 (stereo unspecified)	> 100 µM	> 100 µM	> 100 µM	> 100 µM	> 100 µM	> 100 µM	> 100 µM	> 100 µM	> 100 µM	> 100 µM	> 100 µM	> 100 µM	> 100 µM	> 100 µM
Clc1ccc2[nH]c(CCCC3NCC4CNCC3C4)nc2c1 (stereo unspecified)	> 100 µM	> 100 µM	> 100 µM	> 100 µM	> 100 µM	25 µM	> 100 µM	> 100 µM	> 100 µM	> 100 µM	> 100 µM	> 100 µM	> 100 µM	> 100 µM
c1ccc2[nH]c(CCCC3NCC4CC3CN3CCCCC43)nc2c1 (stereo unspecified)	> 100 µM	> 100 µM	> 100 µM	94 µM	> 100 µM	87 µM	> 100 µM	> 100 µM	> 100 µM	> 100 µM	> 100 µM	> 100 µM	> 100 µM	> 100 µM
Clc1ccc2[nH]c(CCCC3NCC4CC3CN3CCCCC43)nc2c1 (stereo unspecified)	51 µM	> 100 µM	56 µM	> 100 µM	18 µM	> 100 µM	> 100 µM	59 µM	> 100 µM	> 100 µM	> 100 µM	> 100 µM	> 100 µM	> 100 µM
